From publication PMC3115796 (The Journal of Cell Biology, 2011)

Experiments:
[1] = tested on: MT plus ends in HeLa cells; test: MT plus end tracking, live-cell imaging; assay type: cell-based; conditions: live or fixed cells
In short: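 HeLa cells were grown in 45% DME, 45% Ham's F10 and 10% fetal calf serum. Live imaging used TIRF/widefield at 37°C in a stage-top incubator in culture medium (100× 1.49 NA objective, EMCCD, 0.065 µm/pixel). For fixed cells, −20°C methanol was applied for 15 min, with a 15-min 4% PFA postfix for SLAIN1/2 and EB1 staining, followed by immunofluorescence on a widefield microscope.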

[2] = tested on: SLAIN2 C terminus / full-length CLIP-170; test: GST-SLAIN2 pull-down of CLIPs and full-length CLIP-170; assay type: binding

B1: GFP-SLAIN1: GFP-tagged SLAIN1 (protein)
chain: MMAEQVKCASPVAASGAGPGPVVNAELEVKKLQELVRKLEKQNEQLRSRAASAAAAPHLLLLQPPPPSAPPPAGACSPLATHRAPASTTSPGPGALGPAFPGTYCLPSPAPSLLCSLQPADAPFVYSKPAAGFFGGGGSPEPGTAGTPPGEAATPPLPPPTLLDEVEPLDLESLAAWSEEDDYTWLYVGSSKTFTSPEKSPSPLQWCRHVLDNPTPEMEAARRSLRFRLEQGYTSRGSPLSPQSSIDSELSTSELEDDSISMGYKLQDLTDVQIMARLQEESLRQDYASTSASVSRNSSSVSLSSGKKGTCSDQEYDRYSLEDEEEFDHLPPPQPRLPRCSPFQRGIPHSQTFSSIRDCRRSPSTQYFPSNNFQQPQYYPPQAQTADQQPNRTNGDKLRRSMPNLARMPSTAAASSNLSSPVTVRSSQSFDSSLHGAGSGVSRVPSCIPSPGQIQHRVHSVGHFPVPIRQPLKATAYVSPTVQGSSSSGSSGSSGGSGSGMPLSNGTQLYSTTGIPTPNKAAASGILGRSALPRPSLAINGSNLPRSKIAQPVRSFLQPPKPLSSLSTLRDGNWRDGCY
modifications: left off: GFP, end not stated, kept
How did the “MT plus end tracking / localization (in words)” value [1] turn out when B1 was run?
The value was “colocalized with EB-positive MT ends”.

B2: GFP–CLIP-170-N: amino acids 4–309 of the rat CLIP-170 (protein)
chain: LKPSGLKAPTKILKPGSTALKTPAAAAAPLEKTVPSEKASGPPSSETQEEFVDDFRVGERVWVNGNKPGFIQFLGETQFAPGQWAGIVLDEPIGKNDGSVAGVRYFQCEPLKGIFTRPSKLTRKVQAEDEANGLQTAHARAASPLSTAAATMVSSSPATPSNIPQKPSQPVAKETSATPQISNLTKTASESISNLSEAGSVKKGERELKIGDRVLVGGTKAGVVRFLGETDFAKGEWCGVELDEPLGKNDGAVAGTRYFQCQPKYGLFAPVHKVTKIGFPSTTPAKAKAAAVRRVMATTPASLKRS
modifications: left off: GFP, end not stated, kept
B2 was tested. Which “association with SLAIN2 C terminus” value [2] did it give?
The value was “associated with the SLAIN2 C terminus”.
